Key:
[1] = Selectivity ratio of EC50 for human HepG2 cells to EC50 for Plasmodium falciparum
HEK293 = test: Cytotoxicity against human HEK293 cells after 72 hrs by luminescence assay; assay type: cell-based; conditions: hek293, 72 h
BJ = test: Cytotoxicity against human BJ cells after 72 hrs by luminescence assay; assay type: cell-based
Raji = test: Cytotoxicity against human Raji cells after 72 hrs by luminescence assay; assay type: cell-based
HepG2 = test: Cytotoxicity against human HepG2 cells after 72 hrs by luminescence assay; assay type: cell-based; conditions: hepg2, 72 h
[2] = target: Sulfonylurea receptor 2, Kir6.2 (Homo sapiens, UniProt O60706+Q14654); test: Inhibition of human kir6.2/SUR2A ion channel coexpressed in human HEK293 cells after 5 mins by patch clamp assay; assay type: cell-based
How it was run: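 Human KCNJ11 (Kir6.2) and SUR2A were co-expressed in HEK293 cells to give the ATP-sensitive current IKATP. The assay was run at room temperature by automated parallel patch clamp, with dose-response at 0.2, 0.6, 1.6 and 5 µM. Exposure was 5 min per concentration, with each concentration in two cells (n ≥ 2).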

[3] = Solubility of the compound in phosphate buffered saline by UV spectrophotometry; assay type: physicochemical
[4] = target: T1, Sodium channel protein type 5 subunit alpha (Homo sapiens, UniProt Q14524); test: Inhibition of human cloned Nav1.5 channel expressed in chinese hamster CHO cells assessed as phasic inhibition after 5 mins by patch clamp assay; assay type: cell-based
[5] = target: T1, Sodium channel protein type 5 subunit alpha; test: Inhibition of human cloned Nav1.5 channel expressed in chinese hamster CHO cells assessed as tonic inhibition after 5 mins by patch clamp assay; assay type: cell-based
[6] = Chemical stability in simulated gastric fluid at pH 5 over 24 hrs; assay type: physicochemical; conditions: simulated gi fluid, pH 5, 24 h
Plasma = test: Metabolic stability in mouse plasma over 24 hrs; assay type: ADME, cell-free
[7] = Chemical stability in simulated gastric fluid at pH 2 over 24 hrs; assay type: physicochemical; conditions: simulated gi fluid, pH 2, 24 h
[8] = target: Voltage-gated inwardly rectifying potassium channel KCNH2 (Homo sapiens, UniProt Q12809); test: Inhibition of human cloned ERG channel expressed in chinese hamster CHO cells after 5 mins by patch clamp assay; assay type: cell-based
hERG = test: Therapeutic index, ratio of IC50 for human ERG expressed in CHO cells to EC50 for chloroquine-resistant Plasmodium falciparum K1; assay type: cell-based; conditions: hamster, CHO cells expressing human ERG; read-out: Ratio IC50/EC50
Plasmodium falciparum [9] = test: Antimalarial activity against erythrocytic stage of chloroquine-sensitive Plasmodium falciparum 3D7 after 72 hrs by spectrophotometry; assay type: functional, organism-based; conditions: 3D7, 72 h
Plasmodium falciparum [10] = test: Antimalarial activity against erythrocytic stage of chloroquine-resistant Plasmodium falciparum K1 after 72 hrs by spectrophotometry; assay type: functional, organism-based; conditions: K1, 72 h

Sulfonylurea receptor 2, Kir6.2, sequence (Q14654 whole entry): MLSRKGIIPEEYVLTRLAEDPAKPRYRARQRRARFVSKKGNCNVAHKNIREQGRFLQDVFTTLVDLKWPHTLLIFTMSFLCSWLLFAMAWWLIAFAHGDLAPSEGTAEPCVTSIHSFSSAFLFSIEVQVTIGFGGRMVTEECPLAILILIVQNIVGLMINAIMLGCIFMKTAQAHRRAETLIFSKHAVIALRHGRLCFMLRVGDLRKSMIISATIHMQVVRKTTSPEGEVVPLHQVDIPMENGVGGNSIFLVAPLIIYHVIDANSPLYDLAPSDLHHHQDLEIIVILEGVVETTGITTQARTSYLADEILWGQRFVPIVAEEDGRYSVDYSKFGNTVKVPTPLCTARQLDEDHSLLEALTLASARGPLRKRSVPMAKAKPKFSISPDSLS
Sulfonylurea receptor 2, Kir6.2, sequence (O60706 whole entry): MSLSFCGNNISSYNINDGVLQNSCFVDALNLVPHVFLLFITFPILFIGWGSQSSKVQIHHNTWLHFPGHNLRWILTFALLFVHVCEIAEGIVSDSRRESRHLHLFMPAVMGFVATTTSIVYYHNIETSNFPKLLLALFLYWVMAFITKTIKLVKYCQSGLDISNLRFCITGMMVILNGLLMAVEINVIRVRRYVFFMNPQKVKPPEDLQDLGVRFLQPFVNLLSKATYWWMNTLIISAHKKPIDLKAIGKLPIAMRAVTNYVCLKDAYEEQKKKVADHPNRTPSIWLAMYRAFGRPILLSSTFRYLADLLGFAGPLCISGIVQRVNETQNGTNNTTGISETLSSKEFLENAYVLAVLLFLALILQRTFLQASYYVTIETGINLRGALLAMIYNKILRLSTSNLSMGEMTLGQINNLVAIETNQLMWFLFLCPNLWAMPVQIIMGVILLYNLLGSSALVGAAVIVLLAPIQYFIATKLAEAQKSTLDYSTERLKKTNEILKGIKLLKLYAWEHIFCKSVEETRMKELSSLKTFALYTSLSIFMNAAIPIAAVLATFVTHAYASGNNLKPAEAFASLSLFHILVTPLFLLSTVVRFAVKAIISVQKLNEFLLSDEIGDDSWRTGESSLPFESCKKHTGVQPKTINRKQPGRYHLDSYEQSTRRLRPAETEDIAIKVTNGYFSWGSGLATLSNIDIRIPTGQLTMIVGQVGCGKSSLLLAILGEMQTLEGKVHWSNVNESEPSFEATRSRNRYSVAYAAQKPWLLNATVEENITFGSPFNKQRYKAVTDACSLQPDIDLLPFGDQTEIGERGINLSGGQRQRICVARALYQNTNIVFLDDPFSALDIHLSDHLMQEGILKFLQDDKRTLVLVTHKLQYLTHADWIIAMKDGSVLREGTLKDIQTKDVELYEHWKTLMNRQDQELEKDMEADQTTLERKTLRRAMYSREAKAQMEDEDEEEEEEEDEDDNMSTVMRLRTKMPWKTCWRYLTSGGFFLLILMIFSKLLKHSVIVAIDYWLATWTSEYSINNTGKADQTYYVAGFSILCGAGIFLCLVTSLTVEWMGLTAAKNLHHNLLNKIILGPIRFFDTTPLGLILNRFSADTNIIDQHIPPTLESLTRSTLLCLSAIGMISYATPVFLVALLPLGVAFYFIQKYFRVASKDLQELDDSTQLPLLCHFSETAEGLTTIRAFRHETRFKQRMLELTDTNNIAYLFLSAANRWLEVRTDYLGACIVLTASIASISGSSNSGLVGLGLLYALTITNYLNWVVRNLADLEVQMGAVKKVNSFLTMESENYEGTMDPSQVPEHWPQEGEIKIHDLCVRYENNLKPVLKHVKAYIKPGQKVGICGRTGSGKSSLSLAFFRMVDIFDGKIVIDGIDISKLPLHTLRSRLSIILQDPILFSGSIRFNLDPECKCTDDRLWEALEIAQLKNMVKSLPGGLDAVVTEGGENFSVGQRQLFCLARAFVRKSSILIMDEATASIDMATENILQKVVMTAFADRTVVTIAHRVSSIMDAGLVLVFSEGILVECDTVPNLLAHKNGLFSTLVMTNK
T1 sequence (Q14524 whole entry): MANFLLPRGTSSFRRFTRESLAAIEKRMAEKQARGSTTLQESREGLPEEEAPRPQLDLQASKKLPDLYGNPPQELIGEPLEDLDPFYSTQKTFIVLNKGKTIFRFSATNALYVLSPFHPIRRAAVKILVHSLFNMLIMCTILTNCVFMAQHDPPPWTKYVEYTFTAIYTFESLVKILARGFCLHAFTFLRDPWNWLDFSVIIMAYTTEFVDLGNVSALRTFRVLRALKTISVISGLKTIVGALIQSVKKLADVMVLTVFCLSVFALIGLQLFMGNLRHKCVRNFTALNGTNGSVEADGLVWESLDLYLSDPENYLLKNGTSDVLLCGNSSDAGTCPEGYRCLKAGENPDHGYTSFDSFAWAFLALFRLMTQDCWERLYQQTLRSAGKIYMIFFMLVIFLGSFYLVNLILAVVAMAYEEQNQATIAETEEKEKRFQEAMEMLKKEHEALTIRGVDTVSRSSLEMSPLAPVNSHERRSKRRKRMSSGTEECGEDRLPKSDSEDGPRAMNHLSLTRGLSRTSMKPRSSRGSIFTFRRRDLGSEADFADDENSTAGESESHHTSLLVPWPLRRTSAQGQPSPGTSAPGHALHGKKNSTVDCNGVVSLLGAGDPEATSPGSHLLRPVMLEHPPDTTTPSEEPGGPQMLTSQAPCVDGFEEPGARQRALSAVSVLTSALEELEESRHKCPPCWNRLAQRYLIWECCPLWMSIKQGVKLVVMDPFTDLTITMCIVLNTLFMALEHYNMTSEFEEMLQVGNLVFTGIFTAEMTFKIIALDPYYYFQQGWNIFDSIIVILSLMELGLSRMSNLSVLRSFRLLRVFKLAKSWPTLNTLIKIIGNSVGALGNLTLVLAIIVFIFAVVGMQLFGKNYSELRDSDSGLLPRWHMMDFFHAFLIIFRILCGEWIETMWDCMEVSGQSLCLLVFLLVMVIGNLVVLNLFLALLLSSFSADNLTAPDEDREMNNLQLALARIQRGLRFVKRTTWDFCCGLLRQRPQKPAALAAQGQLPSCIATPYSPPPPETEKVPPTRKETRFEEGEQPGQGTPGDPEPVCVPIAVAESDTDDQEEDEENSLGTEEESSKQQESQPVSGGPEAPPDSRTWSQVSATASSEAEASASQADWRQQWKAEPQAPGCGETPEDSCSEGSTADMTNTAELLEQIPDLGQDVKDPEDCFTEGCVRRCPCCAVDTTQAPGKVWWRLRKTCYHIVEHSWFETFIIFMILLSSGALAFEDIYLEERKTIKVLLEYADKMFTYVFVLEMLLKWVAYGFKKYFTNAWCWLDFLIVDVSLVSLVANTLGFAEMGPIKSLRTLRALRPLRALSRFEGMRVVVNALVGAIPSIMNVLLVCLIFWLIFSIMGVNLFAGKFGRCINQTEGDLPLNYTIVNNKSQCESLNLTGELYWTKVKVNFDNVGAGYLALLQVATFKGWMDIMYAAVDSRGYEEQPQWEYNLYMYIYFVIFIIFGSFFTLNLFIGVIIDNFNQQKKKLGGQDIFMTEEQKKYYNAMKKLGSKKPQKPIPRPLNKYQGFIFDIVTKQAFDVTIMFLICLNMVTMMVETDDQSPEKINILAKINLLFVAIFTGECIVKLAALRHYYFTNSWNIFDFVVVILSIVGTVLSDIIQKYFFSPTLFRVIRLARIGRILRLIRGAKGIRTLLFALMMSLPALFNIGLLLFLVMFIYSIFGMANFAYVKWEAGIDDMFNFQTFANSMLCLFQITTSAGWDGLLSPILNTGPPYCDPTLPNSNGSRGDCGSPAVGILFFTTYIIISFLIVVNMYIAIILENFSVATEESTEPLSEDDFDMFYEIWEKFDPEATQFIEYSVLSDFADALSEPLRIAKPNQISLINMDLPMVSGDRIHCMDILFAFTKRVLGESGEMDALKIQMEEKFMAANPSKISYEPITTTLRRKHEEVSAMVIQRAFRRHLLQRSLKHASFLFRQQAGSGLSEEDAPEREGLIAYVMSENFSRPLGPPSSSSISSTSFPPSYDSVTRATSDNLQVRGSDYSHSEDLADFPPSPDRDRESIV
Voltage-gated inwardly rectifying potassium channel KCNH2, sequence (Q12809 whole entry): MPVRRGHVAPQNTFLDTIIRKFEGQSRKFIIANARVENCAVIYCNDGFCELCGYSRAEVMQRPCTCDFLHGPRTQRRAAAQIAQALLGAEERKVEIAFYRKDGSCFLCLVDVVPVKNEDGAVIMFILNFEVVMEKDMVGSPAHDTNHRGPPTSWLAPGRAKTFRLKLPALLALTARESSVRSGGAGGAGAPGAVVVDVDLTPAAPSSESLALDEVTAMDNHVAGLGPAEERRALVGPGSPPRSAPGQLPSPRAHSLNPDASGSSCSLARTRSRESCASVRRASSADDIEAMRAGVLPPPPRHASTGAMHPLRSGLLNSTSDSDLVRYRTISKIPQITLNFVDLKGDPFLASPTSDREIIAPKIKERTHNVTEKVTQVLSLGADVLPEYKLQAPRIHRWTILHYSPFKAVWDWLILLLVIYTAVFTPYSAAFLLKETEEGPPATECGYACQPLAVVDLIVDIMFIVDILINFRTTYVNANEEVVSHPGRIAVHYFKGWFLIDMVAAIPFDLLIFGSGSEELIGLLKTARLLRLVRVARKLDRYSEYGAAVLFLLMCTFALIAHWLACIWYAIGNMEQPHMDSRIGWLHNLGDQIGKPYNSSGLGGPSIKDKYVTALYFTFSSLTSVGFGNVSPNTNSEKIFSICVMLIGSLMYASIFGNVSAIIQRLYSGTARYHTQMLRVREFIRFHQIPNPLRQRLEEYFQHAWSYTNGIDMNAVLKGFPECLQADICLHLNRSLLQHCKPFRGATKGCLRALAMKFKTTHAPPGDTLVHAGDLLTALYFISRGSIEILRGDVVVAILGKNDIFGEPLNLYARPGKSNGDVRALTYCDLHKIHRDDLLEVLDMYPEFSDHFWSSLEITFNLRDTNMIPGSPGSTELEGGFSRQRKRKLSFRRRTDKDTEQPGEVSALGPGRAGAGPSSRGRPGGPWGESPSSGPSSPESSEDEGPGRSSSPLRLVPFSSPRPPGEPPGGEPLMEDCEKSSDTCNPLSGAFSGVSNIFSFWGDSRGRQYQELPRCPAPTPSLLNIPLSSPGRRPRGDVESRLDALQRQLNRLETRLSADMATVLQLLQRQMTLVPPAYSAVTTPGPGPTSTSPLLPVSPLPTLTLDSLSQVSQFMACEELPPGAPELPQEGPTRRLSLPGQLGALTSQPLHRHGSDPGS

For `CC(C)(C)NCC(O)COc1ccccc1C(=O)CCc1ccccc1.Cl` (racemic), the selectivity ratio [1] was greater than 10, the Activity (HEK293) was “Non-toxic” and the Activity (BJ) was “Non-toxic”. For the same molecule, the Activity (Raji) was “Non-toxic” and the Activity (HepG2) was “Non-toxic”.
In the case of `Cl.O=C(CCc1ccccc1)c1ccccc1OCC1CO1` (racemic), the selectivity ratio [1] is reported as greater than 10, the Activity (HEK293) is reported as “Non-toxic” and the Activity (BJ) is reported as “Non-toxic”. For the same molecule, the Activity (Raji) was “Non-toxic” and the Activity (HepG2) was “Non-toxic”.
In the case of `Cl.O=C(CCc1ccccc1)c1cc(F)ccc1OCC1CO1` (racemic), the selectivity ratio [1] is reported as greater than 10, the Activity (HEK293) is reported as “Non-toxic” and the Activity (BJ) is reported as “Non-toxic”. The Activity (Raji) was “Non-toxic” and the Activity (HepG2) was “Non-toxic”.
With `Cl.O=C(CCc1ccc(F)cc1)c1ccccc1OCC1CO1` (racemic) the selectivity ratio [1] was greater than 10, the Activity (HEK293) was “Non-toxic” and the Activity (BJ) was “Non-toxic”. The Activity (Raji) was “Non-toxic” and the Activity (HepG2) was “Non-toxic”.
In the case of `Cl.O=C(CCc1ccc(F)cc1)c1cc(F)ccc1OCC1CO1` (racemic), the selectivity ratio [1] is reported as greater than 10, the Activity (HEK293) is reported as “Non-toxic” and the Activity (BJ) is reported as “Non-toxic”. For the same molecule, the Activity (Raji) was “Non-toxic” and the Activity (HepG2) was “Non-toxic”.
With `Cl.O=C(CCc1ccccc1)c1ccccc1OCC(O)CNCc1ccccc1` (racemic) the selectivity ratio [1] was greater than 10, the Activity (HEK293) was “Non-toxic” and the Activity (BJ) was “Non-toxic”. The Activity (Raji) was “Non-toxic” and the Activity (HepG2) was “Non-toxic”.
In the case of `Cl.O=C(CCc1ccccc1)c1ccccc1OCC(O)CN(Cc1ccccc1)c1ccccc1` (racemic), the selectivity ratio [1] is reported as greater than 10, the Activity (HEK293) is reported as “Non-toxic” and the Activity (BJ) is reported as “Non-toxic”. For the same molecule, the Activity (Raji) was “Non-toxic” and the Activity (HepG2) was “Non-toxic”.
In the case of `Cc1cccc(N(CC(O)COc2ccccc2C(=O)CCc2ccccc2)c2ccccc2)c1.Cl` (racemic), the selectivity ratio [1] is reported as greater than 10, the Activity (HEK293) is reported as “Non-toxic” and the Activity (BJ) is reported as “Non-toxic”. The Activity (Raji) was “Non-toxic” and the Activity (HepG2) was “Non-toxic”.
With `CN(CCc1ccccc1)CC(O)COc1ccccc1C(=O)CCc1ccccc1.Cl` (racemic) the selectivity ratio [1] was greater than 10, the Activity (HEK293) was “Non-toxic” and the Activity (BJ) was “Non-toxic”. The Activity (Raji) was “Non-toxic” and the Activity (HepG2) was “Non-toxic”.
With `CCN(CC)CC(O)COc1ccccc1C(=O)CCc1ccccc1.Cl` (racemic) the selectivity ratio [1] was greater than 10, the Activity (HEK293) was “Non-toxic” and the Activity (BJ) was “Non-toxic”. For the same molecule, the Activity (Raji) was “Non-toxic” and the Activity (HepG2) was “Non-toxic”.
In the case of `CCCN(CCC)CC(O)COc1ccccc1C(=O)CCc1ccccc1.Cl` (racemic), the selectivity ratio [1] is reported as greater than 10, the Activity (HEK293) is reported as “Non-toxic” and the Activity (BJ) is reported as “Non-toxic”. The Activity (Raji) was “Non-toxic” and the Activity (HepG2) was “Non-toxic”.
With `CCCCN(CCCC)CC(O)COc1ccccc1C(=O)CCc1ccccc1.Cl` (racemic) the selectivity ratio [1] was greater than 10, the Activity (HEK293) was “Non-toxic” and the Activity (BJ) was “Non-toxic”. The Activity (Raji) was “Non-toxic” and the Activity (HepG2) was “Non-toxic”.
For `CC(C)N(CC(O)COc1ccccc1C(=O)CCc1ccccc1)c1ccccc1.Cl` (racemic), the selectivity ratio [1] was greater than 10, the Activity (HEK293) was “Non-toxic” and the Activity (BJ) was “Non-toxic”. The Activity (Raji) was “Non-toxic” and the Activity (HepG2) was “Non-toxic”.
For `Cl.O=C(CCc1ccccc1)c1ccccc1OCC(O)CN(C1CCCCC1)C1CCCCC1` (racemic), the selectivity ratio [1] was greater than 10, the Activity (HEK293) was “Non-toxic” and the Activity (BJ) was “Non-toxic”. For the same molecule, the Activity (Raji) was “Non-toxic” and the Activity (HepG2) was “Non-toxic”.
For `Cl.O=C(CCc1ccc(F)cc1)c1ccccc1OCC(O)CNCc1ccccc1` (racemic), the selectivity ratio [1] was greater than 10, the Activity (HEK293) was “Non-toxic” and the Activity (BJ) was “Non-toxic”. For the same molecule, the Activity (Raji) was “Non-toxic” and the Activity (HepG2) was “Non-toxic”.
With `Cl.O=C(CCc1ccc(F)cc1)c1ccccc1OCC(O)CN(Cc1ccccc1)c1ccccc1` (racemic) the selectivity ratio [1] was greater than 10, the Activity (HEK293) was “Non-toxic” and the Activity (BJ) was “Non-toxic”. For the same molecule, the Activity (Raji) was “Non-toxic” and the Activity (HepG2) was “Non-toxic”.
Molecule `Cl.O=C(CCc1ccccc1)c1ccccc1OCC(O)CN1CCC(c2ccccc2)CC1` (racemic) has an IC50 [2] greater than 5 µM, a solubility [3] of 7.27 µM and an IC50 [4] greater than 5 µM. The IC50 [5] was greater than 5 µM, the Activity (HEK293) was “Non-toxic” and the Activity (BJ) was “Non-toxic”. The Activity (Raji) was “Non-toxic”, the Activity (HepG2) was “Non-toxic” and the Stability [6] was “Stable”. For the same molecule, the Stability (Plasma) was “Stable” and the Stability [7] was “Stable”.
Molecule `Cc1ccc(N2CCN(CC(O)COc3ccccc3C(=O)CCc3ccccc3)CC2)cc1.Cl` (racemic) has an IC50 [2] greater than 5 µM, an IC50 [4] greater than 5 µM and an IC50 [5] greater than 5 µM. The Activity (HEK293) was “Non-toxic”, the Activity (BJ) was “Non-toxic” and the Activity (Raji) was “Non-toxic”. For the same molecule, the Activity (HepG2) was “Non-toxic” and the IC50 [8] was 4.31 µM.
Molecule `Cl.O=C(CCc1ccccc1)c1ccccc1OCC(O)CN1CCN(C(c2ccccc2)c2ccccc2)CC1` (racemic) has a solubility [3] of 0.2 µM, a selectivity ratio [1] greater than 10 and a selectivity ratio (hERG) of 26. The Activity (HEK293) was “Non-toxic”, the Activity (BJ) was “Non-toxic” and the EC50 (Plasmodium falciparum [9]) was 0.06 µM. The Activity (Raji) was “Non-toxic”, the Activity (HepG2) was “Non-toxic” and the EC50 (Plasmodium falciparum [10]) was 0.1 µM. For the same molecule, the IC50 [8] was 2.6 µM, the Stability [6] was “Stable” and the Stability (Plasma) was “Stable”. The Stability [7] was “Stable”.
With `Cl.O=C(CCc1ccc(F)cc1)c1ccccc1OCC(O)CN1CCN(C(c2ccccc2)c2ccccc2)CC1` (racemic) the selectivity ratio [1] was greater than 10, the Activity (HEK293) was “Non-toxic” and the Activity (BJ) was “Non-toxic”. For the same molecule, the EC50 (Plasmodium falciparum [9]) was less than 0.1 µM, the Activity (Raji) was “Non-toxic” and the Activity (HepG2) was “Non-toxic”. It also gave an EC50 (Plasmodium falciparum [10]) of less than 0.1 µM.
`Cl.O=C(CCc1ccccc1)c1cc(F)ccc1OCC(O)CN1CCN(C(c2ccccc2)c2ccccc2)CC1` (racemic) showed an IC50 [2] greater than 5 µM, a solubility [3] of 0.11 µM and an IC50 [4] greater than 5 µM. For the same molecule, the IC50 [5] was greater than 5 µM, the Activity (HEK293) was “Non-toxic” and the Activity (BJ) was “Non-toxic”. The Activity (Raji) was “Non-toxic”, the Activity (HepG2) was “Non-toxic” and the Stability [6] was “Stable”. For the same molecule, the Stability (Plasma) was “Stable” and the Stability [7] was “Stable”.
